Results from different studies.
Lines come from different studies, so protocols differ.
Target: Mitogen-activated protein kinase 11 (MAPK11, Homo sapiens, UniProt Q15759)

`Cn1cc(-c2cc(F)cc(N3CCn4c(cc5c4CCCC5)C3=O)c2CO)cc(Nc2ccc(N3CCN(C4COC4)CC3)cn2)c1=O` gave an inhibition of 11% (enzyme activity, inhibitor; 0.1 µM).
`CC(C)(C)c1cc(C=C(C#N)C#N)cc(Br)c1O` has a remaining activity of 100% (enzyme activity, inhibitor; 0.5 µM).
`Cn1cncc1[C@@](O)(COc1ccc(C#N)cc1-c1ccc(OC(F)(F)F)cc1)c1ccc(C#N)cc1` gave a remaining binding of 96% (cell-free assay, competition with immobilised ligand; 1 µM).
The inhibition of `Cn1cc(-c2cccc(N3CCc4c(sc5c4CC(C)(C)C5)C3=O)c2CO)cc(Nc2ccncn2)c1=O` is reported as 6% (enzyme activity, inhibitor; 1 µM).
`Nc1ncc(-c2nc(N3CCOCC3)nc(N3CCOCC3)n2)c(C(F)F)n1` gave a remaining binding of 98% (binding, competition with immobilised ligand; 10 µM).
`COc1ncccc1-c1cnn2ccc(N3CCN(C(=O)OC(C)C)CC3)nc12` has a remaining binding of 89% (binding, competition with immobilised ligand; 1 µM).
`Cc1nn(C)cc1-c1nc2c(N3CCN(Cc4ccc(Cl)cc4)CC3)c(Cl)cnc2[nH]1` has a remaining binding of 100% (binding, competition with immobilised ligand; 1 µM).
`O=c1[nH]c2ccccc2n1C1CCN(Cc2ccc(-c3[nH]c4cc5ncnc5cc4nc3-c3ccccc3)cc2)CC1` has a remaining signal of 102% (cell-free assay; 0.5 µM).
